ChEMBL document CHEMBL1129495, “Highly selective bradykinin agonists and antagonists with replacement of proline residues by N-methyl-D- and L-phenylalanine” (J Med Chem, 1996)
Square brackets hold non-standard residues; d marks the D form. Peptide text beside a SMILES is read from it.

What was measured:
[1] = Inhibitory activity against low binding affinity binding site of Bradykinin receptor in rat uterus membrane was reported.; assay type: cell membranes
Outline: (§1)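 Fresh rat myometrial or guinea pig ileum membranes (0.3–0.5 mg protein) incubated 30 min at 4 °C with 0.05 nM [3H]BK and increasing peptide concentrations. Buffer: 25 mM TES pH 6.8, 1 µM captopril, 1 mM DTE, bacitracin, BSA. Samples filtered on PEI-treated GF/C and counted. High- and low-affinity IC50s from Tobler–Engel analysis; duplicates.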

Cavia porcellus [2] = organism: Cavia porcellus; assay: Antagonistic activity was evaluated in Guinea pig lung strip assay.; assay type: functional; parameters: scale not given: the % may be the effect or the level left
Outline: (§2)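 Lower-lobe lung strips (2–3 mm) from guinea pigs (400–600 g) in Krebs–Henseleit at 37 °C under 1 g load, with isometric tension recorded. After 1 h equilibration, peptide was given 5 min before an ED50 dose of BK. Cumulative BK curves covered 0.01–10 µM. pA2 by the van Rossum method.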

Cavia porcellus [3] = organism: Cavia porcellus; assay: (§3) Antagonistic activity was evaluated in Guinea pig ileum assay.; assay type: functional; parameters: scale not given: the % may be the effect or the level left
Outline: (§4)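 Guinea pig terminal ileum in Tyrode at 37 °C under 0.5 g tension, isotonic recording. Analog added 5 min before a cumulative BK dose–response curve (maximum at 0.3 µM BK). pA2 is the negative log of the antagonist concentration that reduces the effect of a double BK dose to that of a single dose. Means of 3–7 determinations.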

[4] = Selectivity for rat uterus is expressed as the ratio RUT/GPI; assay type: functional
Outline: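 Ratio of agonist activity (percent of BK) in estrus rat uterus to that in guinea pig ileum, both from isotonic contraction assays using the Schild 4-point method.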

Rattus norvegicus [5] = organism: Rattus norvegicus; assay: Agonistic activity was evaluated in Estrus Rat Uterus Assay; assay type: functional
Outline: (§5)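 Uteri from female Wistar rats (180–200 g) given diethylstilbestrol 100 µg/kg sc 16 h before use. Distal horns held in de Jalon solution at 28 °C under 0.5 g resting tension, with isotonic contractions recorded. BK was dosed every 4 min and left in the bath 45 s. Agonist activity by Schild 4-point method, expressed as percent of BK activity.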

[6] = Inhibitory activity against high binding affinity binding site of Bradykinin receptor in rat uterus membrane was reported.; assay type: cell membranes; outline: as §1
[7] = Inhibitory activity against low binding affinity binding site of Bradykinin receptor in guinea pig ileum was reported.; assay type: tissue-based, Cavia porcellus; outline: as §1
Cavia porcellus [8] = organism: Cavia porcellus; assay: Antagonistic activity expressed as pA2 in Guinea pig lung strip assay.; assay type: functional; settings: read-out: pA2 (converted); outline: as §2
[9] = Inhibitory activity against high affinity binding site of Bradykinin receptor in guinea pig ileum was reported.; assay type: tissue-based; settings: Cavia porcellus; outline: as §1
[10] = Inhibitory activity against low affinity binding site of Bradykinin receptor in guinea pig ileum; assay type: tissue-based; settings: Cavia porcellus; outline: as §1
[11] = Inhibitory activity against low affinity binding site of Bradykinin receptor in rat uterus membrane was reported.; assay type: cell membranes; outline: as §1
[12] = Inhibitory activity against high affinity binding site of Bradykinin receptor in rat uterus membrane was reported.; assay type: cell membranes; outline: as §1
Cavia porcellus [13] = organism: Cavia porcellus; assay: as §3; assay type: functional, organism-based; settings: read-out: pA2 (converted); outline: as §4
Cavia porcellus [14] = organism: Cavia porcellus; assay: Agonistic activity against selectivity for smooth muscle contraction in guinea pig ileum.; assay type: functional, Muscle tissue
Outline: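 Isolated terminal ileum (1.5 cm) from guinea pigs fasted 16 h, in Tyrode at 37 °C. Isotonic contractions recorded under 0.5 g resting tension. Agonist activity measured by Schild 4-point method against BK doses of 1 and 2 nM, expressed as percent of BK activity.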

Rattus norvegicus [15] = organism: Rattus norvegicus; assay: Agonistic activity against selectivity for smooth muscle contraction in rat uterus.; assay type: functional, Muscle tissue; outline: as §5
Rattus norvegicus [16] = organism: Rattus norvegicus; assay: Compound was tested for agonist activity for contraction of rat uterus, the negative logarithm of ED50 (pD2) was estimated.
Cavia porcellus [17] = organism: Cavia porcellus; assay: Compound was tested for agonist activity for contraction of guinea pig ileum; the negative logarithm of ED50 (pD2) was estimated.

IC50 [1]	IC50 [6]	IC50 [7]	IC50 [9]	IC50 [10]	IC50 [11]	IC50 [12]	Compound	Activity (Cavia porcellus [2])	Activity (Cavia porcellus [3])	Ratio [4]	Activity (Rattus norvegicus [5])	Kb (Cavia porcellus [8])	Kb (Cavia porcellus [13])	Activity (Cavia porcellus [14])	Activity (Rattus norvegicus [15])	pD2 (Rattus norvegicus [16])	pD2 (Cavia porcellus [17])
65 nM	0.49 nM	29 nM					CN(C(=O)[C@H](CO)NC(=O)[C@H](Cc1cccs1)NC(=O)CNC(=O)[C@@H]1CC(O)CN1C(=O)[C@@H]1CCCN1C(=O)[C@@H](N)CCCN=C(N)N)[C@H](Cc1ccccc1)C(=O)N[C@@H](Cc1ccccc1)C(=O)N[C@@H](CCCN=C(N)N)C(=O)O (stereo partly drawn)	0.04%	0.02%	4000	89%						
			1 nM	25 nM	232 nM	3.5 nM	CN(C(=O)[C@@H](N)CCCN=C(N)N)[C@@H](Cc1ccccc1)C(=O)N1CCC[C@H]1C(=O)NCC(=O)N[C@@H](Cc1ccccc1)C(=O)N[C@@H](CO)C(=O)N1CCC[C@H]1C(=O)N[C@@H](Cc1ccccc1)C(=O)N[C@@H](CCCN=C(N)N)C(=O)O	1.4%	4%		35%	2570 nM					
3.5 nM	6.6 nM	14 nM					NC(N)=NCCC[C@H](NC(=O)[C@H](Cc1ccccc1)NC(=O)[C@@H](Cc1ccccc1)NC(=O)[C@H](CO)NC(=O)[C@H](Cc1ccccc1)NC(=O)CNC(=O)[C@@H]1CCCN1C(=O)[C@@H]1CCCN1C(=O)[C@@H](N)CCCN=C(N)N)C(=O)O (H-RPPGFS[dF]FR-OH)	0.9%			1.7%		2750 nM				
			0.01 nM	1.75 nM	1 nM	0.01 nM	H-RPPGFSPFR-OH [BRADYKININ]	100%	100%	1	100%			100%	100%	7.9	7.4
